Experimental data as given in ChEMBL document CHEMBL3804769, “Antibacterial Diamines Targeting Bacterial Membranes” (J Med Chem, 2016).
Active and inactive are the calls of the source. No cut-off for these calls is given here.

Key:
[1] = test system: Staphylococcus aureus; test: Antibacterial activity against Staphylococcus aureus RN4220 ATCC 35556 incubated overnight by microbroth dilution method; type: functional
Procedure, shortened: (§1)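 Bacteria grown in LB medium. CLSI microbroth dilution in 96-well plates, overnight at 37 °C without shaking. MIC99 taken as the lowest concentration giving complete growth inhibition. Three independent determinations, reported as mean ± SD.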

[2] = test system: Pseudomonas aeruginosa; test: Antibacterial activity against Pseudomonas aeruginosa PAO1 ATCC 47085 incubated overnight by microbroth dilution method; type: functional; procedure, shortened: as §1
[3] = test system: Staphylococcus aureus; test: Antibacterial activity against methicillin-resistant Staphylococcus aureus clinical isolate 20467BA SPA type 59 after 24 hrs by microbroth dilution method; type: functional
Procedure, shortened: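 MRSA isolates from ICU surfaces, stored at −80 °C and grown in Mueller-Hinton broth. Overnight cultures diluted and added to serially diluted compound at ~10⁵ CFU/mL, broth microdilution. Plates incubated 24 h at 37 °C, growth read as absorbance at 620 nm. MIC99 taken as the lowest concentration giving complete growth inhibition.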

[4] = test system: Pseudomonas aeruginosa; test: Antibiofilm activity against Pseudomonas aeruginosa PAO1 ATCC 47085 assessed as dispersal of formed biofilm after 24 hrs by crystal violet staining-based spectrophotometry; type: functional, organism-based
Procedure, shortened: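 Biofilms first grown 24 h on peg lids without compound, then washed. Pegs transferred into serially diluted compound in 10% LB-PBS and incubated a further 24 h at 37 °C. Remaining biofilm stained with crystal violet, eluted in ethanol and read at 600 nm. 300 μM EDTA as positive control for dispersal.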

[5] = test system: Staphylococcus aureus; test: Bactericidal activity against Staphylococcus aureus RN4220 ATCC 35556 in exponential-phase assessed as reduction in bacterial burden at 4 times MIC99 after 2 to 6 hrs by time-kill assay; type: functional, organism-based
Procedure, shortened: (§2)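 Overnight cultures washed and resuspended in PBS, then diluted 100-fold into LB (exponential-phase model) or into 1% PBS (stationary-phase model). Test agent added at 4× MIC99. Incubated at 37 °C with shaking at 200 rpm. CFU counted on LB agar at 0, 2, 4 and 6 h.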

[6] = test system: Staphylococcus aureus; test: Bactericidal activity against Staphylococcus aureus RN4220 ATCC 35556 in stationary-phase assessed as reduction in bacterial burden at 4 times MIC99 after 2 to 6 hrs by time-kill assay; type: functional, organism-based; procedure, shortened: as §2
[7] = test system: Staphylococcus aureus; test: Antibacterial activity against methicillin-resistant Staphylococcus aureus clinical isolate at MIC99 after 12 hrs by microbroth dilution method in presence of 10% fetal bovine serum; type: functional, organism-based
Procedure, shortened: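 Broth microdilution MIC99 run with 10% fetal bovine serum in the medium, after 12 h preincubation of compound with the serum. Plates incubated overnight at 37 °C without shaking. MIC99 taken as the lowest concentration giving complete growth inhibition.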

[8] = Selectivity index, ratio of CC50 for HEK293T/17 cells to MIC99 for methicillin-resistant Staphylococcus aureus clinical isolate
[9] = test system: Caenorhabditis elegans; test: Toxicity in adult L4/juvenile L1 stages of Caenorhabditis elegans N2 assessed as effect on egg development at 64 ug/ml incubated for 96 hrs measured every 12 hrs; type: organism-based; conditions: in vivo
Procedure, shortened: (§3)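 C. elegans N2 maintained on NGM agar at 22 °C. Compound mixed into molten NGM agar at 64 μg/mL. L4 adults, L1 juveniles and synchronized eggs transferred onto test plates and kept 96 h at 22 °C. Checked every 12 h for death, development and egg production. Gentamicin and […] as controls.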

[10] = test system: Caenorhabditis elegans; test: Toxicity in adult L4/juvenile L1 stages of Caenorhabditis elegans N2 assessed as deleterious effect on genotype at 64 ug/ml incubated for 96 hrs measured every 12 hrs; type: organism-based; conditions: in vivo
[11] = test system: Caenorhabditis elegans; test: Toxicity in adult L4/juvenile L1 stages of Caenorhabditis elegans N2 assessed as effect on egg production at 64 ug/ml incubated for 96 hrs measured every 12 hrs; type: organism-based; conditions: in vivo; procedure, shortened: as §3
[12] = test system: Pseudomonas aeruginosa; test: Antibacterial activity against Pseudomonas aeruginosa PAO1 ATCC 47085 in exponential-phase assessed as cytoplasmic membrane depolarization at 1 to 4 times MIC99 by fluorescent probe DiSC3-5 based fluorophotometric analysis; type: functional, organism-based
Procedure, shortened: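 Log-phase cells (OD600 ~0.7) washed and resuspended to OD600 0.05 in 5 mM HEPES pH 7.2 with 5 mM glucose and 100 mM KCl. Loaded with 0.4 μM DiSC3-5 in the dark until fluorescence fell stably by about 90%. Compound added at 4× or 1× MIC99 and fluorescence recorded continuously at 25 °C (ex 622/em 670 nm). 2,4-Dinitrophenol as positive control. Three independent experiments.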

[13] = test system: Pseudomonas aeruginosa; test: Bactericidal activity against Pseudomonas aeruginosa PAO1 ATCC 47085 assessed as reduction in bacterial burden at 4 times MIC99; type: functional
[14] = test system: Pseudomonas aeruginosa; test: Antibacterial activity against Pseudomonas aeruginosa PAO1 ATCC 47085 assessed as increase in outer membrane permeability at 1 to 4 times MIC99 by fluorescent probe 1-N-phenylnaphthylamine based fluorescence assay; type: functional, organism-based
Procedure, shortened: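 PAO1 cells harvested at OD600 ~0.5, washed, and resuspended in 5 mM HEPES pH 7.2 with 10 μM NPN (final) and 10 mM sodium azide (final). Held 30 min at room temperature in the dark. Compound added at 4× or 1× MIC99 and NPN fluorescence recorded continuously (ex 350/em 420 nm). Gentamicin at 4× MIC99 as positive control. Three independent experiments.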

[15] = test system: Staphylococcus aureus; test: Potentiation of kanamycin-induced antibacterial activity against Staphylococcus aureus RN4220 ATCC 35556 assessed as kanamycin MIC at 0.5 times MIC99 after 24 hrs by checkerboard assay (reference value: 16 ug/ml); type: functional; conditions: RN4220 ATCC 35556, 24 h
Procedure, shortened: (§4)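 Checkerboard assay: compound serially diluted along one axis of a 96-well plate and antibiotic along the other, in LB. Each well inoculated with 2 × 10⁴ CFU and incubated 24 h at 37 °C. ΣFIC = FIC A + FIC B, where each FIC is the combination MIC99 divided by the MIC99 of that drug alone.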

[16] = test system: Pseudomonas aeruginosa; test: Potentiation of kanamycin-induced antibacterial activity against Pseudomonas aeruginosa PAO1 ATCC 47085 assessed as kanamycin MIC at 0.5 times MIC99 after 24 hrs by checkerboard assay (reference value: 64 ug/ml); type: functional; conditions: PAO1 ATCC 47085, 24 h; procedure, shortened: as §4
[17] = test system: Staphylococcus aureus; test: Antibacterial activity against Staphylococcus aureus RN4220 ATCC 35556 at 0.5 times MIC99 after 24 hrs by checkerboard assay in presence of norfloxacin; type: functional; procedure, shortened: as §4
[18] = test system: Pseudomonas aeruginosa; test: Antibacterial activity against Pseudomonas aeruginosa PAO1 ATCC 47085 at 0.5 times MIC99 after 24 hrs by checkerboard assay in presence of kanamycin; type: functional; procedure, shortened: as §4
[19] = test system: Pseudomonas aeruginosa; test: Bactericidal activity against Pseudomonas aeruginosa PAO1 ATCC 47085 assessed as reduction in bacterial burden at 0.5 times MIC99 after 3 to 24 hrs by time kill assay in presence of 0.5 times MIC99 of kanamycin relative to control; type: functional, organism-based
Procedure, shortened: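 Combination time-kill in LB at 1 × 10⁶ CFU/mL starting inoculum. Arms were compound or kanamycin alone at 1× and 0.5× MIC99, and the two combined at 0.5× MIC99 each. Incubated at 37 °C with shaking at 300 rpm. Viable counts taken by dilution and plating on LB agar at 0, 3, 6 and 24 h.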

## Cl.Cl.S=C(NCCCNCCCCCNCCCNC(=S)NCC(c1ccccc1)c1ccccc1)NCC(c1ccccc1)c1ccccc1
[1]
  MIC99: 2 µg/mL
[2]
  MIC99: 8 µg/mL
[3]
  MIC99: 1 µg/mL
[4]
  Activity: Active
[5]
  Activity: Active
[6]
  Activity: Active
[7]
  Activity: Active
[8]
  Selectivity Index: 32
[9]
  Activity: Non-toxic
[10]
  Activity: Non-toxic
[11]
  Activity: Non-toxic
[12]
  Activity: Active
[13]
  Activity: >2 deltalog10CFU/ml
[14]
  Activity: Active
[15]
  MIC99: 2 µg/mL
[16]
  MIC99: 8 µg/mL
[17]
  fractional inhibitory concentration index (FICI): 0.75
[18]
  fractional inhibitory concentration index (FICI): 0.75
[19]
  Activity: Active
